# SUMO HTRF inh: SUMOylation inhibition; P63279; HTRF SUMOylation assay, SAE1/SAE2 + UBC9, in vitro; inhibition, % at 35 µM; 0.36% of 290,000 active; in the data active = inhibition above about 50%, passing the limit was not always enough
# Target sequence (P63279 whole entry, looked up): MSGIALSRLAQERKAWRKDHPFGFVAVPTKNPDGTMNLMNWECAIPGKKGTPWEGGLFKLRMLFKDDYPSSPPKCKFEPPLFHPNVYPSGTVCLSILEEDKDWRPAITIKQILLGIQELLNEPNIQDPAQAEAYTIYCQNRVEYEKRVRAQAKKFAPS
# NS3 helicase inh: blocks Hepatitis C virus NS3 helicase unwinding. 0.56% of 290,000 active. NS3 helicase DNA unwinding, Cy5 molecular beacon fluorescence. AID 1800. inhibition, % at 10.9 µM;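 active = inhibition above the mean of all tested compounds plus 3 SD, set per campaign, cut at about 35% in these data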;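 also: 0% = DMSO wells and 100% = thioflavine S control wells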
#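 Compound dosing – single dose, 10.9 µM nominal final, DMSO 0.8% final · System – NS3 helicase fragment of HCV · Buffer or medium – MOPS pH 6.5, MgCl2, DTT, Tween20, BSA · Signal – Cy5 beacon fluorescence read at start and 1 h · Also added – annealed dual-labelled DNA beacon duplex, ATP-started · Schedule – 1 h at 25 °C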
# ZTA counter: blocks Epstein-Barr virus ZTA, an EBNA-1 counter-screen; ZTA-DNA binding, fluorescence polarization; inhibition, % at 11 µM; 0.15% of 320,000 active; AID 2234; in the data active = inhibition above about 33%
# Target sequence (P03206 whole entry, looked up): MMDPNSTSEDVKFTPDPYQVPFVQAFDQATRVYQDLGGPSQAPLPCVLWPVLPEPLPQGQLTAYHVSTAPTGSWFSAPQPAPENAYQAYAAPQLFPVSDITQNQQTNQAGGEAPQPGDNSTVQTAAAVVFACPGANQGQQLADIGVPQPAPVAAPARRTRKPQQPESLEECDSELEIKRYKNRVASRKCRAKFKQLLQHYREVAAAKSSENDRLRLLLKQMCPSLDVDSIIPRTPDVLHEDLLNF
# HCV core dimer: HCV core protein dimerization inhibition. TR-FRET GST/Flag-core106 dimerization, 1536-well. inhibition, % at 5 µM. 0.33% of 300,000 active. AID 1899;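 active = inhibition above the mean of all tested compounds plus 3 SD, set per screening campaign, cut at about 45% in these data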
#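 System: GST/Flag-tagged HCV core106 proteins. Incubation: compound-protein-antibody incubation 4 h at 22.5 °C. Technique: HTRF with 340 nm excitation, 617/671 nm emission. Medium: KF-containing HEPES buffer, pH 7.45, DTT, CHAPS, BSA. Read-out: inhibition (%) from 671 over 617 nm ratio. Also added: Eu(K)-anti-GST 90 ng/mL plus XL665-anti-Flag 1 µg/mL.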
# EBNA-1 inh: blocks EBNA-1 binding to DNA. EBNA-1 DNA binding, fluorescence polarization. inhibition, % at 14.8 µM. 0.34% of 300,000 active. AID 1950; in the data active = inhibition above about 28%
# NS3 helicase cf: confirmation of Hepatitis C virus NS3 helicase inhibitors; shares compounds with NS3 helicase inh; NS3 helicase DNA unwinding, Cy5 molecular beacon fluorescence; inhibition, % at 10.9 µM; 31% of 1,600 active;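 active = inhibition above the mean of all tested compounds plus 3 SD, cutoff set per campaign, cut at about 36% in these data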
# DNA FID counter: displaces DNA intercalator in HCV helicase counter-screen; shares compounds with NS3 helicase inh; DNA fluorescent intercalator displacement, fluorescence; inhibition, % at 7.9 µM; 4% of 1,600 active; in the data active = inhibition above about 37%;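 also: 0% = vehicle and 100% = reference compound; higher means more displacement of ethidium bromide from the DNA hairpin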
# FID counter DR: DNA intercalator displacement in dose response | 120 tested, under 10 active | shares compounds with NS3 helicase inh | fluorescent intercalator displacement from DNA, fluorescence | IC50, µM; call rule not given here
# Starred values were filed as active, the others as inactive; ? = inconclusive; . = no result given; + = active, no number. An excerpt weighted towards active compounds, which were near 1.4% of everything screened.
SMILES,SUMO HTRF inh,NS3 helicase inh,ZTA counter,HCV core dimer,EBNA-1 inh,NS3 helicase cf,DNA FID counter,others
Cc1ccc(NC(=S)N2CCCCC2)cc1C,21,-10,-7,0,3,.,.,
COc1cccc(NC(=O)CN(C)C(=O)c2cccnc2Sc2ccc(C)c(C)c2)c1,.,.,-2,1,-12,.,.,
COc1ccc2c(CC(=O)Nc3ccccc3OC)coc2c1,16,-4,3,2,-13,.,.,
Cc1nn(-c2ccccc2)nc1C(=O)Oc1cc(C(F)(F)F)nn1-c1ccccc1,-31,-43,7,-3,5,.,.,
COc1ccc(/C=C/C(=O)Oc2ccc(/C=N\NC(=O)c3ccc(F)cc3)cc2)cc1,-3,-7,-5,13,2,.,.,
NNC(=S)Nc1cccc(-c2n[nH]c(=S)o2)c1,14,37*,5,4,11,2,-9,
N#Cc1c(-c2cccs2)nc(SCc2ccc(Cl)cc2)[nH]c1=O,.,48*,.,.,.,60*,35,
O=C(NNC(=O)c1ccccc1F)C1=NN(c2ccccc2)C(=O)CC1,3,-5,-4,-3,-12,.,.,
CC(C)Cn1c(/C=C/c2ccco2)nc2ccccc21,22,55*,1,47*,11,-14,-1,
CC(=O)[C@H]1[C@@H]2C(=O)N(c3cccc(Cl)c3)C(=O)[C@@H]2[C@H]2c3ccccc3C=CN21,29,17,0,58*,-10,.,.,
O=C(Nc1cccc(S(=O)(=O)NC2=NCCCCC2)c1)c1cc(-c2ccncc2)nc2ccccc12,8,4,-3,15,-1,.,.,
CCOC(=O)C1(Cc2cccc(Cl)c2)CCCN(C(=O)CCN2CCCC2=O)C1 (stereo not drawn),10,65*,-7,-7,10,-12,-38,
CC(/C=N/n1c(-c2cc(C)[nH]n2)n[nH]c1=S)=C\c1ccco1,15,45*,1,7,-5,-16,-5,
CCOC(=O)Cc1csc(N/N=C\c2ccc(N(C)C)cc2)n1,7,50*,-9,18,-5,-16,2,
O=Cc1cccc2ccc3cccc(C(=O)O)c3c12,.,.,9,1,-4,.,.,
N=C1/C(=C/c2ccc(OCc3ccccc3F)cc2)C(=O)N=C2SC(CC(=O)N3CCOCC3)=NN12,4,46*,-13,4,-21,42*,-6,
COc1cc(NC(=O)c2cccnc2)c(OC)cc1NC(=O)c1ccc(Br)cc1,10,-8,19,-2,-2,.,.,
Cc1nc2ccc(NC(=O)N(C(C)C)C(C)C)cc2s1,7,-2,16,4,0,.,.,
CN1CCN(C(=O)c2cccc(NS(=O)(=O)c3ccc(Br)cc3)c2)CC1,.,.,1,.,.,.,.,
O=C(CC(SCc1ccco1)c1ccc(O)cc1)c1cccs1 (stereo not drawn),6,69*,-18,1,-2,0,-11,
COc1cccc(C2C(C(=O)c3cc4ccccc4o3)=C(O)C(=O)N2c2cc(C)on2)c1 (stereo not drawn),0,41*,-1,-1,7,105*,5,
CC1Sc2ccc(S(=O)(=O)CCC(=O)N3CCCC3)cc2NC1=O (stereo not drawn),9,16,-6,-7,2,.,.,
C=C1CCN([C@@H](CC(C)C)C(=O)NCCC(C)C)S(=O)(=O)c2ccccc21,.,.,6,-3,-5,.,.,
Clc1cccc(C2Nc3cccc4cccc(c34)N2)c1Cl,31,49*,-2,1,-8,-11,11,
CC(=O)[C@@H]1[C@@H]2C(=O)N(c3ccc(F)c(Cl)c3)C(=O)[C@@H]2C2c3ccccc3C=CN21 (stereo partly drawn),35,7,-6,32,-2,.,.,
SMILES,SUMO HTRF inh,NS3 helicase inh,ZTA counter,HCV core dimer,EBNA-1 inh,NS3 helicase cf,DNA FID counter,others
Cc1ccc(-c2ccc(C3C(C#N)=C(N)Oc4n[nH]c(C)c43)o2)cc1 (stereo not drawn),18,40*,4,-1,4,-25,8,
O=C(O)c1ccc(Sc2nnc3ccccn23)c([N+](=O)[O-])c1,32,11,-3,-3,9,.,.,
CC(C)c1cc(=O)n2[nH]c(SCc3ccc(Cl)cc3)nc2n1,7,45*,-15,-14,3,-6,-24,
CCOc1ccc(C(=O)N/N=C/c2cc([N+](=O)[O-])cs2)cc1,18,13,7,1,-8,.,.,
CCN(CC)S(=O)(=O)c1ccc(OC)c(NC(=O)/C=C/c2ccco2)c1,2,63*,3,0,-5,-17,-20,
NS(=O)(=O)c1ccc(CCNC(=O)c2cc3ccccc3s2)cc1,4,51*,-6,-17,9,-3,-6,
C=CCSC1=N/C(=C\c2cc(OCC)c(OC(C)=O)c([N+](=O)[O-])c2)C(=O)S1,37,50*,-7,-2,6,92*,16,
Cc1ccc([N+](=O)[O-])cc1NC(=O)Cc1ccc(F)cc1,-6,-10,1,5,2,.,.,
Cc1ccc(Oc2ccc(OCC(=O)NC(CC(C)C)C(=O)O)cc2)cc1 (stereo not drawn),10,45*,-8,-2,-4,39*,-25,
O=C(O)c1cccc(S(=O)(=O)N2CCCC(c3nc4c(nnn4Cc4ccc(F)cc4)c(=O)[nH]3)C2)c1 (stereo not drawn),-9,40*,9,1,-10,-1,-25,
N#C/C(=C/c1cn(-c2ccccc2)nc1-c1cccc(S(=O)(=O)N2CCCC2)c1)C(=O)NCc1ccco1,46,16,12,71*,0,.,.,
O=C(Nc1ccc(-c2nc3ccccc3s2)c(OC(=O)c2ccccc2)c1)c1ccccc1,?,11,6,58*,11,.,.,
CCOC(=O)Cn1c(=NC(=O)C2COc3ccccc3O2)sc2cc(S(N)(=O)=O)ccc21 (stereo not drawn),4,56*,6,19,4,7,-26,
O=C(Nc1cccc2ccccc12)c1ccc([N+](=O)[O-])cc1,4,41*,-9,-3,-1,-12,15,
O=C(CCCN1C(=O)/C(=C\c2ccccc2)SC1=S)Nc1ccc(O)cc1C(=O)O,-3,-7,5,15,-14,.,.,
